The values below come from PMC9305876 (International Journal of Cosmetic Science, 2022).

The test system of series [1] is primary human epidermal melanocytes. The series can be described thus: Melanin content assay in melanocyte cultures. In kind it is cell-based. Particulars: for reduction in melanin synthesis: 72 h; for inhibition of melanin production in melanocytes: 72 h of treatment, at similar doses, mean ± SD.
The test system of a further series is primary melanocytes. Put plainly: Cell viability. In kind it is cell-based, human. A digest of the protocol: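 Neonatal foreskin primary human epidermal melanocytes at passages 4–6 were grown in Medium 254‑CF with melanocyte growth supplement at 37°C and 5% CO2. They were exposed to test compound for 72 h, starting 24 h after plating, alongside 0.1% (v/v) DMSO or medium vehicle controls. Cells were washed in Ca/Mg‑free PBS and loaded with 1 µM Calcein‑AM for 30 min at 37°C, protected from light. Fluorescence was read at ex 490/em 520 nm, with cell‑free blank wells.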

For series [2], the target named is T1, recombinant human tyrosinase (Homo sapiens, UniProt P14679).
T1 sequence (P14679 19-476 limits assumed): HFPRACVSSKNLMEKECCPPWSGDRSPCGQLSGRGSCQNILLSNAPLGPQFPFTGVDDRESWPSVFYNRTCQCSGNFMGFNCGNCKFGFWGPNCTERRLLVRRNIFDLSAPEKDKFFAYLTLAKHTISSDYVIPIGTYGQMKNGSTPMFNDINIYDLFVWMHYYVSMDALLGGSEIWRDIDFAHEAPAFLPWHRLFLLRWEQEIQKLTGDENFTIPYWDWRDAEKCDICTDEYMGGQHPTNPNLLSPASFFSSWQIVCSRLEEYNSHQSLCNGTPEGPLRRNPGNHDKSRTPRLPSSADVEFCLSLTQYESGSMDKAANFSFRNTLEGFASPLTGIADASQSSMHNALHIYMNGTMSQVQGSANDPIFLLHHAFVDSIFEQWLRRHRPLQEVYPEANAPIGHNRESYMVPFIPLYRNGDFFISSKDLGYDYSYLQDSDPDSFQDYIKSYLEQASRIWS
Put plainly: biochemical.

Structures are written as SMILES.

Regarding `NC(=O)c1cccnc1` [niacinamide], the “reduction in melanin synthesis” value in series [1] (niacinamide alone (comparator to 10 mM in combination)) is listed as 7.2 ± 4.3%. Besides, the “maximum non‐cytotoxic dose for primary melanocytes” value with primary melanocytes is on record as 10 mM.

As to `CCCCCCc1ccc(O)cc1O` [4‐HR, 4‐hexylresorcinol], in series [1] (4‐HR alone (comparator to 1 µM in combination)), the “reduction in melanin synthesis” value was found to be 7.3 ± 3%. For the same compound, in series [1], the “inhibition of melanin production in melanocytes” value was determined as 35 ± 1.9%. Besides, in the series on primary melanocytes, the “maximum non‐cytotoxic dose for primary melanocytes” value is 0.01 mM. The IC50 in series [2] was 16 µM.

Regarding `Oc1ccc(O)cc1` [Hydroquinone, hydroquinone], the IC50 in series [2] was above 1000 µM.

With `CCCCc1ccc(O)cc1O` [4‐BR, 4‐butylresorcinol], the “inhibition of melanin production in melanocytes” value in series [1] is on record as 28.6 ± 3%. Further, in series [2], the IC50 is 13 µM.

The term IC50 denotes the concentration needed to halve the response being measured.
